Test results published in ChEMBL document CHEMBL1136118, “N- and C-terminal modifications of negamycin” (Bioorg Med Chem Lett, 2003).
Values after ≈ are worked out from the molar mass of the structure shown.

Tests used:
Format in all cases: functional
Enterobacter cloacae = test: In vitro antibacterial activity against Enterobacter cloacae ATCC 35030
Method in brief: (§1)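 Broth microdilution MIC in Mueller–Hinton broth supplemented with 50% human serum; inoculum 5 × 10⁵ cfu/mL. MG1655 tolC is an efflux pump mutant.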

Escherichia coli [1] = test: In vitro antibacterial activity against Escherichia coli MG1655 tolC; method in brief: as §1
Escherichia coli [2] = test: Inhibitory activity against protein synthesis of Escherichia coli S30 by cell-free transcription/translation coupled assay
Method in brief: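 Coupled transcription/translation in E. coli S30 extract with pGEMbgal DNA template; compounds preincubated with reaction mixture 10 min before template addition; after 1 h incubation ONPG added and β-galactosidase activity read at 420 nm.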

Escherichia coli [3] = test: In vitro antibacterial activity against Escherichia coli ATCC 25922; method in brief: as §1
Escherichia coli [4] = test: In vitro antibacterial activity against Escherichia coli MG1655; method in brief: as §1
Klebsiella pneumoniae = test: In vitro antibacterial activity against Klebsiella pneumoniae […]; method in brief: as §1
Pseudomonas aeruginosa = test: In vitro antibacterial activity against Pseudomonas aeruginosa PA013; method in brief: as §1
Staphylococcus aureus = test: In vitro antibacterial activity against Staphylococcus aureus ATCC 25293; method in brief: as §1
Streptococcus pneumoniae = test: In vitro antibacterial activity against Streptococcus pneumoniae VSPN1005; method in brief: as §1
Mus musculus = test: In vivo efficacy in Escherichia coli murine septicemia model
Method in brief: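 Mice infected ip with approximately 1 × 10⁵ cfu E. coli ATCC25922; compound given iv at 1 and 5 h post-infection; survival followed for 7 days; ED₅₀ calculated by non-linear regression.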

| MIC (Enterobacter cloacae) [µg/mL] | MIC (Escherichia coli [1]) [µg/mL] | IC50 (Escherichia coli [2]) [µM] | MIC (Escherichia coli [3]) [µg/mL] | MIC (Escherichia coli [4]) [µg/mL] | MIC (Klebsiella pneumoniae) [µg/mL] | MIC (Pseudomonas aeruginosa) [µg/mL] | MIC (Staphylococcus aureus) [µg/mL] | MIC (Streptococcus pneumoniae) [µg/mL] | Structure (SMILES) | ED50 (Mus musculus) [mg/kg] |
| --- | --- | --- | --- | --- | --- | --- | --- | --- | --- | --- |
| > 256 | > 256 | > 80 | > 256 | > 256 | > 256 | > 256 | > 256 | > 256 | CN(CP(=O)(O)O)NC(=O)C[C@H](N)C[C@@H](O)CN | – |
| > 256 | > 256 | 20.3 | > 256 | > 256 | > 256 | > 256 | > 256 | > 256 | CCCNC[C@H](O)C[C@@H](N)CC(=O)NN(C)CC(=O)O | – |
| > 256 | > 256 | > 80 | > 256 | > 256 | > 256 | > 256 | > 256 | > 256 | CN(CP(C)(=O)O)NC(=O)C[C@H](N)C[C@@H](O)CN | – |
| 16 (≈ 44.3 µM) | 8 (≈ 22.1 µM) | 3.5 | 16 (≈ 44.3 µM) | 16 (≈ 44.3 µM) | 32 (≈ 88.5 µM) | 64 (≈ 177 µM) | 256 (≈ 708 µM) | – | CC(C)C[C@H](N)C(=O)NC[C@H](O)C[C@@H](N)CC(=O)NN(C)CC(=O)O | – |
| > 256 | 128 (≈ 441 µM) | > 80 | > 256 | > 256 | > 256 | > 256 | > 256 | – | CN(CC(=O)O)NC(=O)C[C@H](N)C[C@@H](O)CN=C(N)N | – |
| > 256 | > 256 | > 80 | > 256 | > 256 | > 256 | > 256 | > 256 | > 256 | CN(CC(=O)O)NC(=O)C[C@H](N)CC(O)CN1CCOCC1 (some centres undefined) | – |
| 16 (≈ 57.9 µM) | 4 (≈ 14.5 µM) | 4.5 | 16 (≈ 57.9 µM) | 8 (≈ 29 µM) | 8 (≈ 29 µM) | 128 (≈ 463 µM) | > 256 | – | CCNC[C@H](O)C[C@@H](N)CC(=O)NN(C)CC(=O)O | – |
| > 256 | > 256 | > 80 | > 256 | > 256 | > 256 | > 256 | > 256 | > 256 | NC[C@H](O)C[C@@H](N)CC(=O)NOCC(=O)O | – |
| > 256 | > 256 | > 80 | > 256 | > 256 | > 256 | > 256 | > 256 | > 256 | CN(CC(=O)O)NC(=O)C[C@H](N)CC(O)CN1CCNCC1 (some centres undefined) | – |
| > 256 | > 256 | > 80 | > 256 | > 256 | > 256 | > 256 | > 256 | > 256 | CN(Cc1nn[nH]n1)NC(=O)C[C@H](N)C[C@@H](O)CN | – |
| > 256 | > 256 | > 80 | > 256 | > 256 | > 256 | > 256 | > 256 | > 256 | NC[C@H](O)C[C@@H](N)CC(=O)NN1CCC[C@H]1C(=O)O | – |
| > 256 | > 256 | > 80 | > 256 | > 256 | > 256 | > 256 | > 256 | > 256 | CC(ONC(=O)C[C@H](N)C[C@@H](O)CN)C(=O)O (some centres undefined) | – |
| > 256 | > 256 | > 80 | > 256 | > 256 | > 256 | > 256 | > 256 | > 256 | CN(CC(=O)O)NC(=O)C[C@H](N)C[C@H](O)CCN | – |
| 64 (≈ 189 µM) | 16 (≈ 47.3 µM) | 0.8 | 64 (≈ 189 µM) | 32 (≈ 94.6 µM) | 32 (≈ 94.6 µM) | > 128 | > 128 | 128 (≈ 378 µM) | CN(CC(=O)O)NC(=O)C[C@H](N)C[C@@H](O)CNCc1ccccc1 | – |
| 128 (≈ 516 µM) | 32 (≈ 129 µM) | 23.4 | 128 (≈ 516 µM) | 128 (≈ 516 µM) | 64 (≈ 258 µM) | > 512 | 512 (≈ 2060 µM) | – | CN(CC(=O)O)NC(=O)C[C@H](N)C[C@H](O)CN | – |
| > 256 | > 256 | > 80 | > 256 | > 256 | > 256 | > 256 | > 256 | > 256 | CN(CC(=O)O)NC(=O)C[C@H](N)CC(O)CN1CC[C@H](N)C1 (some centres undefined) | – |
| > 256 | > 256 | > 80 | > 256 | > 256 | > 256 | > 256 | > 256 | – | CN(CC(=O)O)NC(=O)C[C@H](N)C[C@@H](O)CNC(N)=O | – |
| > 256 | > 256 | > 80 | > 256 | > 256 | > 256 | > 256 | > 256 | > 256 | CN(CC(=O)O)NC(=O)C[C@H](N)C[C@@H](O)CCN | – |
| 16 (≈ 61 µM) | 4 (≈ 15.2 µM) | 2.3 | 16 (≈ 61 µM) | 8 (≈ 30.5 µM) | 4 (≈ 15.2 µM) | 128 (≈ 488 µM) | 128 (≈ 488 µM) | 256 (≈ 976 µM) | CNC[C@H](O)C[C@@H](N)CC(=O)NN(C)CC(=O)O | 16.3 |
| > 256 | > 256 | > 80 | > 256 | > 256 | > 256 | > 256 | > 256 | > 256 | NC[C@H](O)C[C@@H](N)CC(=O)NN1CCC[C@@H]1C(=O)O | – |
| > 256 | > 256 | > 80 | > 256 | > 256 | > 256 | > 256 | > 256 | > 256 | CN(CC(=O)O)NC(=O)C[C@H](N)CC(O)CN1CC[C@@H](N)C1 (some centres undefined) | – |
| > 256 | > 256 | > 80 | > 256 | > 256 | > 256 | > 256 | > 256 | > 256 | CC(C)CCCNC[C@H](O)C[C@@H](N)CC(=O)NN(C)CC(=O)O | – |
| 8 (≈ 32.2 µM) | 2 (≈ 8.06 µM) | 1 | 4 (≈ 16.1 µM) | 4 (≈ 16.1 µM) | 2 (≈ 8.06 µM) | 32 (≈ 129 µM) | 32 (≈ 129 µM) | 32 (≈ 129 µM) | CN(CC(=O)O)NC(=O)C[C@H](N)C[C@@H](O)CN [NEGAMYCIN] | 5.1 |
